LYPLA1 inh: blocks human lysophospholipase 1, a PME1 counter-screen; inhibition, % at 5.9 µM; recombinant LYPLA1, FP-Rh probe fluorescence polarization; 0.16% of 320,000 active;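 active means inhibition above the mean of all tested compounds plus 3 SD, set per campaign, cut at about 14% in these data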;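 further: inhibitors block serine hydrolase probe labeling of LYPLA1 so polarization falls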
PAD4 inh: PAD4 (human) enzyme inhibition; AID 485272; 0.41% of 330,000 active; inhibition, % at 6.36 µM; recombinant PAD4, RCA probe fluorescence polarization;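 active means percent inhibition above a cutoff equal to the mean of all tested compounds plus 3 SD, cut at about 15% in these data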
RBBP9 inhibitor: inhibitors of human serine hydrolase RBBP9. O75884. recombinant RBBP9, FP-Rh probe fluorescence polarization. inhibition, % at 7.94 µM. 0.2% of 220,000 active;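 active means inhibition above the campaign mean of all tested compounds plus 3 SD, cut at about 14% in these data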
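System: RBBP9 protein | Quantity: 2.5 µM RBBP9 dispensing solution, before mixing | Reagent: FP-Rh probe, 375 nM dispensing solution | Timing: Enzyme-compound preincubation 30 min, then probe labeling 45 min, 25 °C | Measured by: Fluorescence polarization | Read-out: % inhibition | Replication: One well per compound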
Fam108B counter: blocks mouse Fam108B hydrolase in RBBP9 counter-screen. recombinant Fam108B, FP-Rh probe fluorescence polarization. inhibition, % at 9.51 µM. 0.33% of 300,000 active. AID 1947;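 active means inhibition above the screen mean inhibition plus 3 SD, computed separately per campaign, cut at about 18% in these data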;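 further: inhibitors lower polarization as less probe binds the enzyme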
LYPLA2 counter: LYPLA2 (human) inhibition in PME1 counter-screen | O95372 | recombinant LYPLA2, FP-Rh probe fluorescence polarization | inhibition, % at 5.9 µM | 0.38% of 320,000 active;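 active means inhibition above the screen-wide mean plus 3 SD, limit set per campaign, cut at about 26% in these data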
PME-1 primary: PME-1 (human) inhibition. Q9Y570. recombinant PME-1, FP-Rh probe fluorescence polarization. inhibition, % at 5.9 µM. 0.53% of 320,000 active. AID 2130;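 active means inhibition above the campaign mean of all compounds plus 3 SD, cut at about 26% in these data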;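 further: competitive labeling of PME-1 active site by serine hydrolase directed probe; inhibitors block probe labeling so polarization falls and inhibition rises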
LYPLA2 conf: LYPLA2 (human) inhibition, confirmation counter-screen; inhibition, % at 5.9 µM; 72% of 1,100 active; recombinant LYPLA2, FP-Rh probe fluorescence polarization; shares compounds with LYPLA2 counter;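 active means mean inhibition across replicates above the hit cutoff set in the primary screen, cut at about 26% in these data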;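 further: blocked labeling of the enzyme by serine hydrolase FP-Rh probe lowers polarization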
LYPLA2 ABPP: blocks human acyl-protein thioesterase 2 in gel ABPP; shares compounds with LYPLA2 counter; rhLYPLA2 in mouse brain proteome, gel ABPP FP-Rh; inhibition, % at 20 µM; 30% of 150 active; AID 652029;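 active means inhibition of LYPLA2 enzyme probe labeling above about 50%, limit read from the data; inactive means inhibition below that limit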;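 further: loss of FP-Rh probe labeling of the LYPLA2 gel band measured as band density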
Of the large screens only hits and unclear results are named; the others gave an inactive call (follow-up assays come after a bar, where shown). Shown are actives, neighbours in structure and some others; about 1.3% of the full set was active somewhere.

COc1ccccc1-c1nnc(N)s1	LYPLA2 counter 28 | LYPLA2 conf inactive
Cc1ccc(C)c(S(=O)(=O)NCc2ccc(C(=O)N3CCC(Cc4ccccc4)CC3)cc2)c1	LYPLA2 counter 45 | LYPLA2 conf 47
O=C(CNC(=O)c1ccc(S(=O)(=O)N2CCCC2)cc1)N/N=C/c1c(Cl)cccc1Cl	LYPLA2 counter 26 | LYPLA2 conf inactive
COc1ccc(N2CCN(C(=O)c3ccc(N(C)S(=O)(=O)c4ccc(C)cc4)cc3)CC2)cc1	LYPLA2 counter 50 | LYPLA2 conf 55 | LYPLA2 ABPP inactive
COc1ccc(N/C=C2/CCCCC2=O)cc1	none
CCN(CC)C(=O)[C@H]1C[C@H](CC(=O)NCCc2ccccn2)C(=O)N2CCc3c([nH]c4ccc(Cl)cc34)[C@]12C	none (no result: LYPLA1 inh, RBBP9 inhibitor, Fam108B counter, LYPLA2 counter, PME-1 primary)
CCOc1ccc(C(=O)NC(=S)Nc2ccc(N3CCCCC3)cc2)cc1[N+](=O)[O-]	none
Cc1nn(CC(=O)NCCCN2CCC(N3CCCCC3)CC2)c(=O)c2cc(-c3ccccc3)nn12	none (no result: RBBP9 inhibitor)
Cc1cccc(-n2c(CNC(=O)c3ccc(S(=O)(=O)N4CCCCC4)cc3)n[nH]c2=S)c1	LYPLA2 counter 79 (no result: RBBP9 inhibitor) | LYPLA2 conf inactive
O=C(/C=C/c1ccccc1)OCN1C(=O)c2ccccc2C1=O	none (no result: RBBP9 inhibitor)
COc1ccc(N2CCN(C(=O)CNS(=O)(=O)c3ccc(Br)s3)CC2)cc1	LYPLA2 counter 27 (no result: RBBP9 inhibitor) | LYPLA2 conf 33
N#CC1=C(N)C2=C(N3CCCCC3)CCCC2C1(C#N)C#N (stereo not drawn)	none
COc1ccccc1NC(=O)Cn1cnc2sc(C(=O)NCc3ccco3)c(C)c2c1=O	LYPLA2 counter 64 | LYPLA2 conf 57 | LYPLA2 ABPP inactive
CC(NC(=O)COc1ccc(/C=N/NC(=O)CO)cc1)c1ccccc1 (stereo not drawn)	none (no result: RBBP9 inhibitor)
Cc1ccc(NC(=O)CCn2cc(C(F)(F)F)ccc2=O)cc1	none
CN(CC(=O)O/N=C(\N)c1ccc([N+](=O)[O-])cc1)S(=O)(=O)c1ccccc1	LYPLA2 counter 29 | LYPLA2 conf inactive
CC(C)(C)OC(=O)NCC(=O)NNC(=O)C(C(=O)OCc1ccccc1)c1ccccc1 (stereo not drawn)	none (no result: LYPLA1 inh, RBBP9 inhibitor, Fam108B counter, LYPLA2 counter, PME-1 primary)
COc1ccccc1Oc1ccc2c(c1)C(=O)N(c1cccc3ncccc13)C2=O	none (no result: LYPLA1 inh, PAD4 inh, Fam108B counter, LYPLA2 counter, PME-1 primary)
COc1cc(/C=C2\C(=O)N(c3ccc(S(N)(=O)=O)cc3)N=C2C)ccc1OC(=O)c1ccco1	none
O=C(COc1ccccc1Br)Nc1ccc(S(=O)(=O)N2CCCC2)cc1	none (no result: RBBP9 inhibitor, Fam108B counter)
COc1cc(/C=C2/NC(=O)N(Cc3ccccc3F)C2=O)ccc1Oc1ccc([N+](=O)[O-])cn1	LYPLA2 counter 62 | LYPLA2 conf 72
O=C(CCC(=O)N1CCN(c2ccc(Cl)c(Cl)c2)CC1)c1ccccc1	LYPLA2 counter 37 (no result: RBBP9 inhibitor) | LYPLA2 conf 31
N#Cc1ccc(-c2ccc(OCC(=O)NCCc3ccccc3)cc2)cc1	LYPLA2 counter 35 | LYPLA2 conf inactive
CCN(CC)S(=O)(=O)c1ccc(N2CCOCC2)c(NC(=O)c2cc(=O)[nH]c3ccccc23)c1	LYPLA2 counter 36 | LYPLA2 conf 43
COc1cc(/C=C(/C#N)c2ccccc2)ccc1Oc1ccc([N+](=O)[O-])cn1	LYPLA2 counter 31 | LYPLA2 conf 31
Cc1cccc(C(=O)N[C@H](C(=O)Nc2nccs2)C(C)C)c1	none
O=C(Nc1ccncc1)c1cccc(S(=O)(=O)N2CCN(c3ccc(F)cc3)CC2)c1	LYPLA2 counter 40 (no result: RBBP9 inhibitor) | LYPLA2 conf inactive
CC1CCCC(C)N1C(=O)COC(=O)c1ccc(O)cc1 (stereo not drawn)	none
COc1ccc(N/C=C(\C#N)c2ccc(OCCCF)cc2)cc1	LYPLA2 counter 73 | LYPLA2 conf 61 | LYPLA2 ABPP inactive

Bioassay records: PubChem, The Scripps Research Institute Molecular Screening Center
